Test results as given in paper PMC6785730 (The Journal of General Physiology, 2019).
Numbering of substitutions follows the chain as printed. Like-named read-outs stand apart in the source and are kept apart here.

How the values were obtained:
[1] = system: HCN2 channel; details: cited from earlier work
[2] = system: HCN2 C-terminus; details: 10 and 25 µM HCN2 C-terminus, very high ligand levels; ref Ng et al., 2016; cited from earlier work
[3] = molecular target: T1, wild-type HCN2 C-terminus (Mus musculus, UniProt O88703); assay: ITC binding to wild-type HCN2 C-terminus; details: for n: Wild type, mean ± SEM
T1 sequence (O88703 443-645): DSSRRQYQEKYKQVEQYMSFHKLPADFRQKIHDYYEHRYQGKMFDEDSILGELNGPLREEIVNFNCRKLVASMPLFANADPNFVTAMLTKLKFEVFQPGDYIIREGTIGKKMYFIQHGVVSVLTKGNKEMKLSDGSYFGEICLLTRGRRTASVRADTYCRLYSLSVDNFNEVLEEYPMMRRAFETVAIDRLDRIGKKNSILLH

[4] = molecular target: T2, R591A HCN2 C-terminus (Mus musculus, UniProt O88703, R591A); assay: ITC binding to R591A HCN2 C-terminus
T2 sequence (O88703 443-645 R591A): T1 sequence (O88703 443-645) with R149A
Summary of the method: (§1)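 HCN2 C-linker/CNBD point mutant (residues 443–645) expressed from an HMT-tagged pET28 vector in Rosetta DE3 pLacI cells, induced 4 h. […] Integrated heats fitted to a one- or two-site independent binding model; ≥3 replicates.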

[5] = molecular target: T3, T592A HCN2 C-terminus (Mus musculus, UniProt O88703, T592A); assay: ITC binding to T592A HCN2 C-terminus
T3 sequence (O88703 443-645 T592A): T1 sequence (O88703 443-645) with T150A
Summary of the method: as §1

[6] = molecular target: T4, I630A HCN2 C-terminus (Mus musculus, UniProt O88703, I630A); assay: ITC binding to I630A HCN2 C-terminus; details: for Kd: two-site model, mean ± SEM
T4 sequence (O88703 443-645 I630A): T1 sequence (O88703 443-645) with I188A
Summary of the method: as §1

[7] = molecular target: T5, D631A HCN2 C-terminus (Mus musculus, UniProt O88703, D631A); assay: ITC binding to D631A HCN2 C-terminus; details: for Kd: two-site model, mean ± SEM
T5 sequence (O88703 443-645 D631A): T1 sequence (O88703 443-645) with D189A

[8] = molecular target: T6, L633A HCN2 C-terminus (Mus musculus, UniProt O88703, L633A); assay: ITC binding to L633A HCN2 C-terminus
T6 sequence (O88703 443-645 L633A): T1 sequence (O88703 443-645) with L191A
Summary of the method: as §1

[9] = molecular target: T7, D634A HCN2 C-terminus (Mus musculus, UniProt O88703, D634A); assay: ITC binding to D634A HCN2 C-terminus; details: for Kd: two-site model, mean ± SEM
T7 sequence (O88703 443-645 D634A): T1 sequence (O88703 443-645) with D192A
Summary of the method: as §1

[10] = molecular target: T8, R635A HCN2 C-terminus (Mus musculus, UniProt O88703, R635A); assay: ITC binding to R635A HCN2 C-terminus; details: stoichiometry, single-site model, four trials, three from Ng et al., 2016
T8 sequence (O88703 443-645 R635A): T1 sequence (O88703 443-645) with R193A

[11] = molecular target: T9, I636A HCN2 C-terminus (Mus musculus, UniProt O88703, I636A); assay: ITC binding to I636A HCN2 C-terminus
T9 sequence (O88703 443-645 I636A): T1 sequence (O88703 443-645) with I194A

[12] = molecular target: T10, I636D HCN2 C-terminus (Mus musculus, UniProt O88703, I636D); assay: ITC binding to I636D HCN2 C-terminus
T10 sequence (O88703 443-645 I636D): T1 sequence (O88703 443-645) with I194D

[13] = molecular target: T11, K638A HCN2 C-terminus (Mus musculus, UniProt O88703, K638A); assay: ITC binding to K638A HCN2 C-terminus
T11 sequence (O88703 443-645 K638A): T1 sequence (O88703 443-645) with K196A
Summary of the method: as §1

[14] = molecular target: T12, R632A-HMT HCN2 C-linker/CNBD (Mus musculus, UniProt O88703, R632A); assay: ITC binding to R632A-HMT protein; details: two trials
T12 sequence (O88703 443-645 R632A): T1 sequence (O88703 443-645) with R190A

[15] = molecular target: T1, wild-type HCN2 C-terminus; details: previously found; ref Ng et al., 2016; cited from earlier work
[16] = stoichiometry of high-affinity event
[17] = stoichiometry of low-affinity event
[18] = single-site independent binding model, mean ± SEM, c value <1
[19] = stoichiometry, single-site model
[20] = single-site independent binding model, mean ± SEM
[21] = high-affinity event, two-site model, mean ± SEM
[22] = low-affinity event, two-site model, mean ± SEM
[23] = read-out: Kd Site 1, model input from ITC
[24] = read-out: Kd Site 2, model input from ITC
[25] = read-out: Kd Site 3, model input from ITC
[26] = read-out: Kd Site 4, model input from ITC
[27] = slope of ΔH at 10°C and 25°C, data of Chow et al., 2012

O=c1[nH]cnc2c1ncn2[C@@H]1O[C@@H]2COP(=O)(O)O[C@H]2[C@H]1O [cIMP]
agonist type [1]: partial agonist
promotion of tetramerization [2]: not able to promote tetramerization

cGMP
n [3, 16]: 0.21 ± 0.01
n [3, 17]: 0.27 ± 0.01
fold difference between low- and high-affinity binding ([3]; found here): 3 fold
increase of the high-affinity Kd compared with cAMP binding ([3]; wild-type HCN2 C-terminus): threefold
increase of the low-affinity Kd compared with cAMP binding ([3]; wild-type HCN2 C-terminus): ~3.4 fold
Kd [4, 18]: 322 ± 26.7 µM
n [4, 19]: 2.15E-5 ± 9.20E-6
Kd [5, 18]: 184 ± 2.69 µM
n [5, 19]: 0.20 ± 0.03
Kd ([6]; high-affinity event): 0.49 ± 0.11 µM
Kd ([6]; low-affinity event): 7.78 ± 0.31 µM
n [6, 16]: 0.24 ± 0.05
n [6, 17]: 0.44 ± 0.05
Kd ([7]; high-affinity event): 0.21 ± 0.06 µM
Kd ([7]; low-affinity event): 4.78 ± 0.88 µM
n [7, 16]: 0.20 ± 0.03
n [7, 17]: 0.63 ± 0.09
Kd [8, 20]: 16.5 ± 3.2 µM
n [8, 19]: 0.74 ± 0.09
Kd ([9]; high-affinity event): 0.54 ± 0.1 µM
Kd ([9]; low-affinity event): 8.04 ± 1.32 µM
n [9, 16]: 0.23 ± 0.04
n [9, 17]: 0.87 ± 0.14
n [10]: 0.67 ± 0.09
Kd [11, 21]: 0.24 ± 0.02 µM
Kd [11, 22]: 3.23 ± 0.15 µM
Kd [11, 23]: 0.24 µM
Kd [11, 24]: 3.23 µM
Kd [11, 25]: 3.23 µM
Kd [11, 26]: 3.23 µM
n [11, 16]: 0.23 ± 0.01
n [11, 17]: 0.44 ± 0.02
Kd [12, 21]: 0.21 ± 0.07 µM
Kd [12, 22]: 1.76 ± 0.51 µM
Kd [12, 23]: 0.21 µM
Kd [12, 24]: 1.76 µM
Kd [12, 25]: 1.76 µM
Kd [12, 26]: 1.76 µM
n [12, 16]: 0.18 ± 0.04
n [12, 17]: 0.56 ± 0.08
Kd [13, 20]: 14.7 ± 2.04 µM
n [13, 19]: 0.47 ± 0.09
binding to R632A-HMT protein [14]: not detected
fold difference between low- and high-affinity binding [15]: 2.3 fold

cAMP
n [3, 16]: 0.33 ± 0.02
n [3, 17]: 0.66 ± 0.09
ΔCp, high-affinity binding [3, 27]: −159 cal/mol/°C
ΔCp, low-affinity binding [3, 27]: −898 cal/mol/°C
n [4, 16]: 0.35 ± 0.02
n [4, 17]: 0.70 ± 0.09
n [5, 16]: 0.23 ± 0.01
n [5, 17]: 0.56 ± 0.06
n [6, 16]: 0.28± 0.03
n [6, 17]: 0.69 ± 0.07
n [7, 16]: 0.21 ± 0.02
n [7, 17]: 0.56 ± 0.04
n [8, 16]: 0.41 ± 0.02
n [8, 17]: 0.69 ± 0.05
n [9, 16]: 0.26 ± 0.03
n [9, 17]: 0.81 ± 0.03
n [11, 16]: 0.36 ± 0.01
n [11, 17]: 0.60 ± 0.03
n [12, 16]: 0.56 ± 0.07
n [12, 17]: 0.82 ± 0.02
n [13, 16]: 0.38 ± 0.04
n [13, 17]: 0.50 ± 0.03
binding to R632A-HMT protein [14]: not detected
Hill coefficient [1]: ~1
EC50 ([1]; read-out: EC50 determined by the Hill equation): ~0.1 µM

Nc1ccn([C@@H]2O[C@@H]3COP(=O)(O)O[C@H]3[C@H]2O)c(=O)n1 [cCMP]
agonist type [1]: partial agonist
promotion of tetramerization [2]: not able to promote tetramerization
